According to ChEMBL document CHEMBL1782043, “Synthesis and antileishmanial activity of novel 5-(5-nitrofuran-2-y1)-1,3,4-thiadiazoles with piperazinyl-linked benzamidine substituents” (Eur J Med Chem, 2011):
Active and inactive are the calls of the source. No cut-off for these calls is given here.

How the values were obtained:
[1] = test system: Leishmania major; assay: Antileishmanial activity against promastigotes form of Leishmania major MRHO/IR/75/ER after 24 hrs by MTT assay; format: functional, organism-based
How it was run: (§1)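 Log-phase promastigotes (2 × 10⁶/mL) were used, from a strain passaged in BALB/c mice. They were incubated with serial drug dilutions in phenol red-free RPMI 1640 with 10% FBS, 2 mM glutamine and antibiotics, pH ~7.2, at 25 °C for 24, 48 or 72 h. MTT (0.5 mg/mL) was then added for 4 h at 37 °C. Cells were pelleted and dissolved in DMSO, with absorbance read at 492 nm. Controls received medium plus DMSO. At least two independent experiments were run in triplicate. IC50 came from linear regression, as mean ± SD.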

[2] = Cytotoxicity against mouse peritoneal macrophages after 24 hrs by MTT assay; format: cell-based, Peritoneal macrophage cell
How it was run: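 Peritoneal macrophages were seeded at 2 × 10⁵ cells/well and allowed to adhere. Medium was then replaced with a range of compound concentrations for 24 h at 37 °C in humidified 5% CO₂. Viability was read by MTT colorimetry. Two independent experiments were run in triplicate, and CC50 was obtained by linear regression.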

[3] = test system: Leishmania major; assay: Antileishmanial activity against amastigotes form of Leishmania major MRHO/IR/75/ER infected in mouse peritoneal macrophage assessed as decrease in macrophage infectivity after 24 hrs; format: functional, organism-based
How it was run: (§2)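 Mouse peritoneal macrophages (1 × 10⁶/well) were grown on glass coverslips in RPMI 1640 with 10% heat-inactivated FBS, 2 mM glutamine, penicillin and streptomycin. Non-adherent cells were washed off after 1 h. Stationary-phase promastigotes (2 × 10⁶/well, 3 per macrophage) were added for 2 h at 37 °C under CO₂. Free parasites were washed away, then drug medium was added for 24 h. Cells were methanol-fixed and Giemsa-stained, with 100 cells counted per well. Infectivity index = % infected macrophages × mean parasites per infected cell. Two experiment sets were run.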

[4] = Selectivity index, ratio of CC50 for mouse peritoneal macrophages to IC50 for promastigotes form of Leishmania major MRHO/IR/75/ER after 24 hrs by MTT assay; format: functional
[5] = test system: Leishmania major; assay: Antileishmanial activity against promastigotes form of Leishmania major MRHO/IR/75/ER after 48 hrs by MTT assay; format: functional, organism-based; how it was run: as §1
[6] = test system: Leishmania major; assay: Antileishmanial activity against promastigotes form of Leishmania major MRHO/IR/75/ER after 72 hrs by MTT assay; format: functional, organism-based; how it was run: as §1
[7] = test system: Leishmania major; assay: Antileishmanial activity against amastigotes form of Leishmania major MRHO/IR/75/ER infected in mouse peritoneal macrophage assessed as decrease in infectivity index after 24 hrs; format: functional, organism-based; how it was run: as §2
[8] = test system: Leishmania major; assay: Antileishmanial activity against amastigotes form of Leishmania major MRHO/IR/75/ER infected in mouse peritoneal macrophage assessed as decrease in number of amastigotes per macrophage after 24 hrs; format: functional, organism-based; how it was run: as §2

| Compound | IC50 [1] [µM] | CC50 at 24 h [2] [µM] | Activity [3] | Ratio CC50/IC50 [4] | IC50 [5] [µM] | IC50 [6] [µM] | Activity [7] | Activity [8] |
| --- | --- | --- | --- | --- | --- | --- | --- | --- |
| O=[N+]([O-])c1ccc(-c2nnc(N3CCN(c4ccc(C5=NCCN5)cc4)CC3)s2)o1 | > 200 |  |  |  |  |  |  |  |
| CCNC(=N)c1ccc(N2CCN(c3nnc(-c4ccc([N+](=O)[O-])o4)s3)CC2)cc1.Cl | 33 | 337 | Active | 10.21 | 26 | 16 | Active | Active |
| Cl.N=C(NCC1CCCO1)c1ccc(N2CCN(c3nnc(-c4ccc([N+](=O)[O-])o4)s3)CC2)cc1 (centres undefined) | 95 | 921 |  | 9.69 | 88 | 5 |  |  |
| N#Cc1ccc(N2CCN(c3nnc(-c4ccc([N+](=O)[O-])o4)s3)CC2)cc1 | 104 | 159 | Active | 1.53 | 86 | 32 | Active | Active |
| Cl.N=C(c1ccc(N2CCN(c3nnc(-c4ccc([N+](=O)[O-])o4)s3)CC2)cc1)N1CCOCC1 | 93 | 55 |  | 0.59 | 88 | 4 |  |  |
| CCOC(=N)c1ccc(N2CCN(c3nnc(-c4ccc([N+](=O)[O-])o4)s3)CC2)cc1 | 48 |  | Active |  | 46 | 26 | Active | Active |
| COc1ccc(CNC(=N)c2ccc(N3CCN(c4nnc(-c5ccc([N+](=O)[O-])o5)s4)CC3)cc2)cc1.Cl | 80 | 69 | Active | 0.86 | 76 | 2 | Active | Active |
| CCCNC(=N)c1ccc(N2CCN(c3nnc(-c4ccc([N+](=O)[O-])o4)s3)CC2)cc1.Cl | 10 | 785 | Active | 78.5 | 5 | 0.08 | Active | Active |
| CCCCNC(=N)c1ccc(N2CCN(c3nnc(-c4ccc([N+](=O)[O-])o4)s3)CC2)cc1.Cl | 11 | 123 |  | 11.18 | 4 | 0.2 |  |  |
| CCC(C)NC(=N)c1ccc(N2CCN(c3nnc(-c4ccc([N+](=O)[O-])o4)s3)CC2)cc1.Cl (centres undefined) | 33 | 770 | Active | 23.33 | 18 | 13 | Active | Active |
| Cl.N=C(NCc1ccccc1)c1ccc(N2CCN(c3nnc(-c4ccc([N+](=O)[O-])o4)s3)CC2)cc1 | 9 | 546 | Active | 60.77 | 1.9 | 0.4 | Active | Active |
| CNC(=N)c1ccc(N2CCN(c3nnc(-c4ccc([N+](=O)[O-])o4)s3)CC2)cc1.Cl | 23 | 223 | Active | 9.69 | 22 | 21 | Active | Active |
| O=[N+]([O-])c1ccc(-c2nnc(N3CCN(c4ccc(C5=NCCCN5)cc4)CC3)s2)o1 | > 200 |  |  |  |  |  |  |  |
| Cl.N=C(N)c1ccc(N2CCN(c3nnc(-c4ccc([N+](=O)[O-])o4)s3)CC2)cc1 | 111 | 342 |  | 3.08 | 111 | 26 |  |  |
